Screening data from PubChem.
Jurkat tox 60K – cytotoxicity toward Jurkat T cells, primary screen, cytotoxicity control, cell-based, Jurkat E6.1, 60K MLSMR library | Jurkat E6.1 viability, ATP luminescence, 48 h | AID 463, 2006 | inhibition, % at 4 µM | actives 1.2% (n = 56,000);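 active = inhibition above the mean inhibition of all tested compounds plus 3 SD, cut at about 28% in these data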
PTK2B oligo ant – antagonists of Pyk2 self-association, primary screen, Q293 cells, FERM NanoBiT luminescence, HTS | actives 0.83% (n = 99,000) | z-score (the deposit names both 25 µM and 10 µM) | hits give low values | Protein-tyrosine kinase 2-beta (Homo sapiens), Q14289;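 active = Z-score of -3 or lower, scaled per plate to the spread of control and sample wells; inactive = z-score above -3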;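 note: negative z-score means lost luminescence so less FERM oligomerization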
Target sequence (Q14289 whole entry, looked up): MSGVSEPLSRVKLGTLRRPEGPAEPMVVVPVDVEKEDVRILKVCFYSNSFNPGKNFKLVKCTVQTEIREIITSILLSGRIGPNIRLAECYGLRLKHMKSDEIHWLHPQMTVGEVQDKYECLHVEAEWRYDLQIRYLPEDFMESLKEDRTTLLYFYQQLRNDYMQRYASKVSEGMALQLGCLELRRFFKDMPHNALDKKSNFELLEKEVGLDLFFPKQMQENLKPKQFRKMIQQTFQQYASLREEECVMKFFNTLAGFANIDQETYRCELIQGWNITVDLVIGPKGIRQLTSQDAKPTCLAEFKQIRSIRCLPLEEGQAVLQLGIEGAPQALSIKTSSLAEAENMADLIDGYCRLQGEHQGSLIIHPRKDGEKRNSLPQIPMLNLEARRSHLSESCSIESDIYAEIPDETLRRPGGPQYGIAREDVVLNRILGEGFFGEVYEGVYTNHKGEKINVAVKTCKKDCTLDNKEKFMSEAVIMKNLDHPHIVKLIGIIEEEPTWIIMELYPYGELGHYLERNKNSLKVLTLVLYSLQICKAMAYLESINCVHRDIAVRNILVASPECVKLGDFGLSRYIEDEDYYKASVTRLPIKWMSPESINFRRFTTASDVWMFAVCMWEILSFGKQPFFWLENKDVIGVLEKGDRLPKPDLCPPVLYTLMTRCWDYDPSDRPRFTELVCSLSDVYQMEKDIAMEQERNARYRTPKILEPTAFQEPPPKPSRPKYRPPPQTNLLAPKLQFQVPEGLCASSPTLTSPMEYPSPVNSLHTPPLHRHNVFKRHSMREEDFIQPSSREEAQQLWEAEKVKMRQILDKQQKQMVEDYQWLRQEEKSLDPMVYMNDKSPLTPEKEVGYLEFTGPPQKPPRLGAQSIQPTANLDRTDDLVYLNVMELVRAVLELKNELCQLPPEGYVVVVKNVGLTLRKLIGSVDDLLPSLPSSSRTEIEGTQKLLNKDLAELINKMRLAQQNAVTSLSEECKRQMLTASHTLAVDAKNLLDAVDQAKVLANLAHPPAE
HUVEC prolif 384 – inhibitors of HUVEC proliferation, primary screen, cell-based, 384-well; CellTiter-Glo luminescence, 72 h; hits give low values; viability, % at 10 µM (by protocol); actives 1.1% (n = 86,000); AID 648, 2007;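 active = viability at or below 30%; inactive = viability above 30%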;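 note: 100% = median luminescence of DMSO-only cell control wells on each plate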
Lung fibro prol – antiproliferative effect on LL 47 fibroblasts – human, LL 47 cells, CellTiter-Glo luminescence, primary screen. LL 47 human lung fibroblast viability, ATP luminescence; hits give low values. viability, % at 10 µM. actives 1.1% (n = 85,000). AID 719, 2007;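 active = viability at or below 50% in the single dose screen; inactive = viability above 50%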;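 note: compound exposure lasted 72 h before the ATP readout; 100% = median luminescence of untreated cell-only wells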
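Benchmarks: Cell-only wells, no compound | Test system: LL 47 human lung fibroblasts, passage 12 or lower | Input: 1,150 cells/well | Measured by: CellTiter-Glo luminescence measuring cellular ATP | Medium: IMEM, 15% FBS supplement | Schedule: Overnight attachment after seeding, then 72 h compound exposure at 37 °C | Doses: Compound addition at 0.1% DMSO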
F-actin modifier – modifiers of F-actin cytoskeleton organization, primary screen, imaging, HUVEC, phalloidin staining, high-content imaging; HUVEC TNFa F-actin phalloidin imaging; AID 836, 2007; inhibition, % at 2 µM; actives 0.18% (n = 91,000);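 active = inhibition above the batch mean plus 3 SD and confirmed as a hit by visual image inspection, cut at about 30% in these data, passing the limit was not always enough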
H69AR inhibit – proliferation blockers of H69AR lung cancer cells, primary screen, cell-based, human, 86K library; H69AR lung tumor viability, ATP luminescence, 72 h; hits give low values; viability, % at 10 µM; actives 6% (n = 85,000); AID 598, 2007;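 active = viability at or below 40%; inactive = viability above 40%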;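 note: multidrug resistant small cell line overexpressing MRP-1 efflux transporter; 100% = mean luminescence of untreated control wells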
* = called active by the depositor; nt = no result given. Hits are enriched below; roughly 6% of the tested compounds scored in any of these assays.

SMILES	Jurkat tox 60K	PTK2B oligo ant	HUVEC prolif 384	Lung fibro prol	F-actin modifier	H69AR inhibit
CCC(O)CNc1nc(SC)nc2sc3c(c12)CCN(C)C3 (centres undefined)	nt	0.3	85.9	93.6	nt	54.2
Cc1ccccc1Nc1nc(Nc2ccccc2C)nc(SC2=NCCS2)n1	nt	-1.8	77.5	102.4	-3.9	97.8
O=[N+]([O-])c1ccc(Oc2cccc(F)c2)c2ccncc12	nt	-1.44	61.5	64.9	11.2	34.1*
COc1cc(C(=O)Oc2ccccc2N)cc(OC)c1OC	10.6	-0.75	95.2	116.9	nt	85.6
CCOc1ccc(C(=O)Nc2cc(C)on2)cc1	-3.0	0.84	98.6	nt	9.5	36.0*
Cc1c(C(=O)OCC(C)C)[nH]c2c1C(=O)CC(c1ccco1)C2 (centres undefined)	99.0*	nt	43.9	51.2	21.0	16.7*
CCOC(=O)c1ccc(N=c2sc(C(=O)OC)cc(=O)n2CCCN2CCOCC2)cc1	6.6	nt	58.3	67.5	-10.3	20.5*
Cn1c(=O)c(C(=O)Nc2cccnc2)c(O)c2ccccc21	nt	nt	44.4	77.7	17.6	12.0*
Cc1ccc(-c2nc(CSCC(=O)NCc3cccnc3)c(C)o2)cc1	13.5	1.24	106.8	nt	nt	93.6
COc1cc(-c2nc3ccccc3s2)ccc1O	nt	0.24	50.2	90.3	5.2	39.6*
CCOC(=O)C1=C(N)n2c(s/c(=C\c3ccco3)c2=O)=C(C(=O)OC(C)C)C1c1ccco1 (centres undefined)	nt	0.12	nt	nt	12.2	nt
CN(C)CCCN1c2ccccc2CCc2ccccc21	nt	nt	88.0	82.7	nt	81.4
COC(=O)c1cc(=O)n(Cc2cccs2)c(=NCc2cccs2)s1	nt	-0.51	nt	nt	13.9	nt
COC(=O)c1cc(=O)n(CCc2ccc(OC)cc2)c(=Nc2ccc(F)c(Cl)c2)s1	nt	nt	21.9*	62.1	-3.1	1.7*
CCC1CCc2c(sc(NC(=O)c3ccoc3C)c2C(N)=O)C1 (centres undefined)	7.8	0.58	62.1	88.2	5.5	34.9*
Cc1ccc2cc(CN(CC3CCCO3)S(=O)(=O)c3ccccc3)c3nnnn3c2c1 (centres undefined)	nt	-2.3	96.3	93.8	-1.3	12.2*
COc1ccccc1N1CCN(C(=O)c2c(-c3ccccc3Cl)noc2C)CC1	-0.7	-0.29	81.7	95.2	-61.9	19.4*
COc1cccc(C2=NC(C)(C)NC(c3ccccc3O)C2)c1 (centres undefined)	12.6	-0.8	62.4	87.7	-11.6	1.1*
c1ccc2c(c1)ncn2-c1ncnc2sc3c(c12)CCCC3	nt	-0.18	87.3	93.4	-11.0	79.9
N#Cc1nc(-c2ccc(OCc3ccccc3)cc2)oc1NCCCn1ccnc1	-8.0	-0.71	5.8*	92.4	-2.3	6.5*
CCn1c(SCC(=O)Nc2oc(-c3ccccc3)c(-c3ccccc3)c2C#N)nnc1-c1cc(OC)cc(OC)c1	nt	-1.61	99.0	108.8	2.5	127.7
O=C(C1=C(O)/C(=C/c2ccc(O)cc2)CCC1)C(F)(F)F	nt	-0.48	82.8	98.6	6.5	28.6*
Cc1ccc(N=Cc2c(O)n(-c3ccc4c(c3)OCO4)c(=O)c3ccccc23)cc1	nt	-0.54	20.7*	72.1	5.1	9.1*
O=C(Nc1ccc(Cl)c(Cl)c1)C1CC(=O)N(c2ccc(Br)cc2)C1 (centres undefined)	nt	-0.93	53.6	102.5	9.1	9.0*
CCC(C(=O)O/N=C(\N)c1cccc(C)c1)c1ccccc1 (centres undefined)	nt	-0.57	89.4	81.7	15.8	7.9*
SMILES	Jurkat tox 60K	PTK2B oligo ant	HUVEC prolif 384	Lung fibro prol	F-actin modifier	H69AR inhibit
O=S(=O)(Nc1cccc2ncccc12)c1cccs1	76.5*	-1.76	nt	nt	nt	nt
CC12C=CC3(O1)C(C(=O)N(c1cccnc1)C3C(=O)NC1CCCCC1)C2C(=O)Nc1ccccc1 (centres undefined)	nt	-0.03	85.3	95.4	6.4	107.9
Cc1cccc(NC(=O)Cn2nc(C(F)(F)F)cc2C2CC2)c1	nt	-0.26	nt	nt	39.5*	nt
O=c1c(C(c2ccccc2)c2c(O)sc3ccccc3c2=O)c(O)sc2ccccc12	nt	0.34	66.7	88.6	-15.4	36.4*
CCCCN=c1sc(C(=O)OC)cc(=O)n1CCCC	nt	0.44	nt	nt	30.7	nt
Cc1ccc(C)c(NC(=O)Cn2nc(C(F)(F)F)cc2C2CC2)c1	nt	0.05	nt	nt	8.6	nt
COc1ccc(-n2nc(C(=O)c3cccs3)cc(-c3nc4ccccc4[nH]3)c2=N)cc1	nt	-3.32*	28.8*	78.2	3.1	1.4*
COc1cccc(C2=CC(c3cccs3)n3nnnc3N2)c1 (centres undefined)	nt	-0.35	54.6	62.2	7.7	14.9*
O=C1CCCCCN1C(=O)c1cccc(C(=O)N2CCCCCC2=O)c1	-7.1	1.46	92.7	101.6	-8.7	95.8
O=C(CNS(=O)(=O)c1ccccc1)NCc1ccccn1	-0.9	0.19	101.5	107.2	nt	107.0
CCOc1cc(C(=O)Nc2cc(C)on2)cc(OCC)c1OCC	2.1	-0.59	102.2	101.9	5.2	81.5
Cc1cccc(C)c1NC(=O)C(c1ccc([N+](=O)[O-])cc1)N(C)C(=O)c1ccccn1 (centres undefined)	nt	0.07	nt	nt	nt	nt
O=C(Nc1cccc(Cl)c1)ON=C1c2ccccc2-c2ccccc21	nt	1.08	nt	nt	0.8	nt
CC(O)CN=c1cc(-c2ccccc2)oc2ccc(Cl)cc12 (centres undefined)	nt	-0.97	77.9	69.2	6.8	28.9*
Cc1cc(C)cc(NC(=O)Nc2ccc3c(c2)N(C)C(=O)CS3)c1	nt	nt	81.0	93.2	0.8	50.0
CCOC(=O)c1[nH]c2c(c1C)C(=O)CC(c1ccc(OC)c(OC)c1)C2 (centres undefined)	nt	1.78	92.8	95.8	3.5	97.7
Cc1cc(C)nc(NC2=NCCN2C(=O)Nc2ccc(Cl)c(Cl)c2)n1	6.1	nt	64.9	85.2	-1.0	22.2*
CCc1c(C)nc2ncnn2c1N1CCC(C(=O)Nc2ccc(C)cc2)CC1	13.7	0.98	100.7	99.5	46.8	35.0*
CC(=O)Nc1ccc(S(=O)(=O)CCC(=O)O)cc1	nt	-0.38	88.5	94.2	-0.9	106.3
O=C(NC1CCCCC1)C1CCC(CNS(=O)(=O)c2cccc3nsnc23)CC1 (centres undefined)	nt	nt	55.9	96.5	5.8	85.1
O=Cc1cn(-c2ccc(F)cc2)c2ccccc12	nt	-0.75	nt	nt	nt	nt
COc1ccc(N(CC(=O)Nc2ccccc2C(=O)NCCc2ccccc2)S(C)(=O)=O)cc1OC	nt	-0.68	83.1	87.0	4.7	94.7
O=C(CN(CCc1ccccc1)C(=O)CNS(=O)(=O)c1ccc(F)cc1)NCC1CCCO1 (centres undefined)	-9.1	0.42	95.5	95.8	22.9	94.2
